Reference: ChEMBL document CHEMBL1134550, “Structure-activity studies of ground- and transition-state analogue inhibitors of cyclophilin” (J Med Chem, 2001)

Target: Peptidyl-prolyl cis-trans isomerase A (Homo sapiens, UniProt P62937)
Assay: Binding affinity towards cyclophilin A by fluorescence
Summary of the method: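 Recombinant human cyclophilin A, expressed in E. coli with IPTG induction and partially purified by ammonium sulfate fractionation and DEAE-Sepharose. Intrinsic Trp fluorescence enhancement measured at room temperature in 50 mM Tris-HCl pH 7.6, 0.1 M NaCl. Kd from nonlinear least-squares fit to a quadratic binding equation.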

Sequence of Peptidyl-prolyl cis-trans isomerase A (P62937 whole entry): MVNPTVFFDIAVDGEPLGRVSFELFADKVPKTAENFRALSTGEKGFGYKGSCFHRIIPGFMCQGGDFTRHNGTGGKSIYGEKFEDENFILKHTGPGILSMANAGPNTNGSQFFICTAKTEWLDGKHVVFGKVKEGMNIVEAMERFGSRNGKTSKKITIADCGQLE

| SMILES | Kd [µM] |
| --- | --- |
| COC(=O)[C@]12CCCN1C(=O)[C@](Cc1ccc3ccccc3c1)(NC(C)=O)CC2 | 1.5 |
| COC(=O)[C@]12CCCN1C[C@](Cc1ccc3ccccc3c1)(NC(=O)OC(C)(C)C)CC2 | 77 |
| COC(=O)[C@]12CCCN1C(=O)[C@](Cc1ccccc1)(NC(=O)OCc1ccccc1)CC2 | 124 |
| COC(=O)[C@]12CCCN1C[C@@H](NC(=O)OC(C)(C)C)CC2 | > 200 |
| COC(=O)[C@]12CCCN1C(=O)[C@@H](NC(=O)OC(C)(C)C)CC2 | > 200 |
| COC(=O)[C@]12CCCN1C(=O)[C@](Cc1ccc3ccccc3c1)(NC(=O)OCc1ccccc1)CC2 | 4.7 |
| COC(=O)[C@]12CCCN1C(=O)[C@](Cc1ccccc1)(NC(=O)OC(C)(C)C)CC2 | 140 |

Other lines, results leading:

| Kd [µM] | SMILES |
| --- | --- |
| 17 | COC(=O)[C@]12CCCN1C(=O)[C@](Cc1ccc3ccccc3c1)(NC(=O)OC(C)(C)C)CC2 |
| > 200 | COC(=O)[C@]12CCCN1C[C@H](NC(=O)OC(C)(C)C)CC2 |
| > 200 | COC(=O)[C@]12CCCN1C(=O)[C@H](NC(=O)OC(C)(C)C)CC2 |
| > 200 | COC(=O)[C@]12CCCN1C(=O)[C@H](NC(=O)OCc1ccccc1)CC2 |
